Reference: ChEMBL document CHEMBL4689842, “EUbOPEN Chemogenomics Library wave 1” (2021)
Where “and” joins values, the source holds several entries; their conditions need not be identical. Equal values may be shown once.

System: HEK-293T
Test: Multiplex assay against HEK293T;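 as to Population Tubulin-Different-Phenotype (%): share of the cells with healthy nuclei that show this phenotype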
Type: toxicity, cell-based
Details: human
Procedure, shortened: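 Live cells were stained at seeding with Hoechst33342, BioTracker Green Microtubule Cytoskeleton Dye, MitoTracker Red and Annexin V Alexa Fluor 680. Following compound addition, they were imaged on a CQ1 microscope at 37°C and 5% CO2 and gated by CellPathfinder machine learning into Hoechst high-intensity objects or normal cells, with normal cells split into healthy, pyknosed or fragmented nuclei and pyknosed cells into mitotic or apoptotic. Tubulin, mitochondrial-mass and membrane-permeability phenotypes are per cents of healthy-nucleus cells.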

[1] = 12 h, 1 µM, compound concentration 1 uM, replicate 1
[2] = 12 h, 1 µM, compound concentration 1 uM, replicate 2
[3] = 12 h, 10 µM, compound concentration 10 uM, replicate 1
[4] = 12 h, 10 µM, compound concentration 10 uM, replicate 2
[5] = 24 h, 1 µM, compound concentration 1 uM, replicate 1
[6] = 24 h, 1 µM, compound concentration 1 uM, replicate 2
[7] = 24 h, 10 µM, compound concentration 10 uM, replicate 1
[8] = 24 h, 10 µM, compound concentration 10 uM, replicate 2
[9] = 48 h, 1 µM, compound concentration 1 uM, replicate 1
[10] = 48 h, 1 µM, compound concentration 1 uM, replicate 2
[11] = 48 h, 10 µM, compound concentration 10 uM, replicate 1
[12] = 48 h, 10 µM, compound concentration 10 uM, replicate 2

For `CN(C)C(=O)N[C@H]1CC[C@H](CCN2CCN(c3cccc(Cl)c3Cl)CC2)CC1.Cl` [CARIPRAZINE HYDROCHLORIDE], the “Population Apoptotic (%)” value [1] was 48%, the “Population Fragmented Nuclei (%)” value [1] was 12% and the “Population Healthy Nuclei (%)” value [1] was 44%. For the same compound, the “Population Hoechst High Intensity Objects (%)” value [1] was 13%, the “Population Membrane Permeable-Phenotype (%)” value [1] was 1% and the “Population Mitochondria Different-Phenotype (%)” value [1] was 88%. The “Population Mitotic Cells (%)” value [1] was 51%, the “Population Normal (%)” value [1] was 86% and the “Population Pyknosed Nuclei (%)” value [1] was 42%. The “Population Tubulin-Different-Phenotype (%)” value [1] was 59%, the “Total Cell Count” value [1] was 326 and the “Population Apoptotic (%)” value [2] was 20%. For the same compound, the “Population Fragmented Nuclei (%)” value [2] was 4%, the “Population Healthy Nuclei (%)” value [2] was 42% and the “Population Hoechst High Intensity Objects (%)” value [2] was 4%. The “Population Membrane Permeable-Phenotype (%)” value [2] was 2%, the “Population Mitochondria Different-Phenotype (%)” value [2] was 32% and the “Population Mitotic Cells (%)” value [2] was 79%. For the same compound, the “Population Normal (%)” value [2] was 95%, the “Population Pyknosed Nuclei (%)” value [2] was 53% and the “Population Tubulin-Different-Phenotype (%)” value [2] was 24%. The “Total Cell Count” value [2] was 213, the “Population Apoptotic (%)” value [3] was 85% and the “Population Fragmented Nuclei (%)” value [3] was 7%. The “Population Healthy Nuclei (%)” value [3] was 25%, the “Population Hoechst High Intensity Objects (%)” value [3] was 15% and the “Population Membrane Permeable-Phenotype (%)” value [3] was 1%. The “Population Mitochondria Different-Phenotype (%)” value [3] was 98%, the “Population Mitotic Cells (%)” value [3] was 14% and the “Population Normal (%)” value [3] was 84%. The “Population Pyknosed Nuclei (%)” value [3] was 67%, the “Population Tubulin-Different-Phenotype (%)” value [3] was 98% and the “Total Cell Count” value [3] was 285. The “Population Apoptotic (%)” value [4] was 83%, the “Population Fragmented Nuclei (%)” value [4] was 4% and the “Population Healthy Nuclei (%)” value [4] was 16%. For the same compound, the “Population Hoechst High Intensity Objects (%)” value [4] was 6%, the “Population Membrane Permeable-Phenotype (%)” value [4] was 6% and the “Population Mitochondria Different-Phenotype (%)” value [4] was 96%. For the same compound, the “Population Mitotic Cells (%)” value [4] was 16%, the “Population Normal (%)” value [4] was 93% and the “Population Pyknosed Nuclei (%)” value [4] was 79%. For the same compound, the “Population Tubulin-Different-Phenotype (%)” value [4] was 93%, the “Total Cell Count” value [4] was 210 and the “Population Apoptotic (%)” value [5] was 46%. For the same compound, the “Population Fragmented Nuclei (%)” value [5] was 14%, the “Population Healthy Nuclei (%)” value [5] was 57% and the “Population Hoechst High Intensity Objects (%)” value [5] was 11%. The “Population Membrane Permeable-Phenotype (%)” value [5] was 1%, the “Population Mitochondria Different-Phenotype (%)” value [5] was 77% and the “Population Mitotic Cells (%)” value [5] was 53%. The “Population Normal (%)” value [5] was 88%, the “Population Pyknosed Nuclei (%)” value [5] was 27% and the “Population Tubulin-Different-Phenotype (%)” value [5] was 55%. The “Total Cell Count” value [5] was 379, the “Population Apoptotic (%)” value [6] was 12% and the “Population Fragmented Nuclei (%)” value [6] was 2%. For the same compound, the “Population Healthy Nuclei (%)” value [6] was 63%, the “Population Hoechst High Intensity Objects (%)” value [6] was 2% and the “Population Membrane Permeable-Phenotype (%)” value [6] was 4%. For the same compound, the “Population Mitochondria Different-Phenotype (%)” value [6] was 34%, the “Population Mitotic Cells (%)” value [6] was 87% and the “Population Normal (%)” value [6] was 97%. The “Population Pyknosed Nuclei (%)” value [6] was 33%, the “Population Tubulin-Different-Phenotype (%)” value [6] was 33% and the “Total Cell Count” value [6] was 275. For the same compound, the “Population Apoptotic (%)” value [7] was 90%, the “Population Fragmented Nuclei (%)” value [7] was 11% and the “Population Healthy Nuclei (%)” value [7] was 29%. The “Population Hoechst High Intensity Objects (%)” value [7] was 14%, the “Population Membrane Permeable-Phenotype (%)” value [7] was 0% and the “Population Mitochondria Different-Phenotype (%)” value [7] was 98%. For the same compound, the “Population Mitotic Cells (%)” value [7] was 9%, the “Population Normal (%)” value [7] was 85% and the “Population Pyknosed Nuclei (%)” value [7] was 59%. The “Population Tubulin-Different-Phenotype (%)” value [7] was 100%, the “Total Cell Count” value [7] was 289 and the “Population Apoptotic (%)” value [8] was 87%. The “Population Fragmented Nuclei (%)” value [8] was 3%, the “Population Healthy Nuclei (%)” value [8] was 37% and the “Population Hoechst High Intensity Objects (%)” value [8] was 7%. The “Population Membrane Permeable-Phenotype (%)” value [8] was 2%, the “Population Mitochondria Different-Phenotype (%)” value [8] was 97% and the “Population Mitotic Cells (%)” value [8] was 12%. For the same compound, the “Population Normal (%)” value [8] was 92%, the “Population Pyknosed Nuclei (%)” value [8] was 58% and the “Population Tubulin-Different-Phenotype (%)” value [8] was 96%. For the same compound, the “Total Cell Count” value [8] was 241, the “Population Apoptotic (%)” value [9] was 29% and the “Population Fragmented Nuclei (%)” value [9] was 9%. For the same compound, the “Population Healthy Nuclei (%)” value [9] was 78%, the “Population Hoechst High Intensity Objects (%)” value [9] was 7% and the “Population Membrane Permeable-Phenotype (%)” value [9] was 0%. The “Population Mitochondria Different-Phenotype (%)” value [9] was 37%, the “Population Mitotic Cells (%)” value [9] was 70% and the “Population Normal (%)” value [9] was 92%. The “Population Pyknosed Nuclei (%)” value [9] was 12%, the “Total Cell Count” value [9] was 609 and the “Population Apoptotic (%)” value [10] was 10%. The “Population Fragmented Nuclei (%)” value [10] was 6%, the “Population Healthy Nuclei (%)” value [10] was 80% and the “Population Hoechst High Intensity Objects (%)” value [10] was 2%. For the same compound, the “Population Membrane Permeable-Phenotype (%)” value [10] was 2%, the “Population Mitochondria Different-Phenotype (%)” value [10] was 15% and the “Population Mitotic Cells (%)” value [10] was 89%. For the same compound, the “Population Normal (%)” value [10] was 97%, the “Population Pyknosed Nuclei (%)” value [10] was 13% and the “Population Tubulin-Different-Phenotype (%)” value [10] was 35%. The “Total Cell Count” value [10] was 516, the “Population Apoptotic (%)” value [11] was 78% and the “Population Fragmented Nuclei (%)” value [11] was 16%. The “Population Healthy Nuclei (%)” value [11] was 41%, the “Population Hoechst High Intensity Objects (%)” value [11] was 15% and the “Population Membrane Permeable-Phenotype (%)” value [11] was 0%. The “Population Mitochondria Different-Phenotype (%)” value [11] was 99%, the “Population Mitotic Cells (%)” value [11] was 21% and the “Population Normal (%)” value [11] was 84%. For the same compound, the “Population Pyknosed Nuclei (%)” value [11] was 42%, the “Population Tubulin-Different-Phenotype (%)” value [11] was 94% and the “Total Cell Count” value [11] was 342. The “Population Apoptotic (%)” value [12] was 82%, the “Population Fragmented Nuclei (%)” value [12] was 7% and the “Population Healthy Nuclei (%)” value [12] was 51%. The “Population Hoechst High Intensity Objects (%)” value [12] was 6%, the “Population Mitochondria Different-Phenotype (%)” value [12] was 95% and the “Population Mitotic Cells (%)” value [12] was 17%. For the same compound, the “Population Normal (%)” value [12] was 93%, the “Population Pyknosed Nuclei (%)” value [12] was 41% and the “Population Tubulin-Different-Phenotype (%)” value [12] was 92%. The “Total Cell Count” value [12] was 274.

With `CN(C)c1ncnc(-c2ccc3nc(Nc4cc(CN5CCN(C(=O)CC(F)(F)F)CC5)ccn4)[nH]c3c2)c1Cl` [BAY-440] the “Population Apoptotic (%)” value [3] was 24% and 18%, the “Population Fragmented Nuclei (%)” value [3] was 30% and 12% and the “Population Hoechst High Intensity Objects (%)” value [3] was 21% and 12%. The “Population Mitochondria Different-Phenotype (%)” value [3] was 16% and 8%, the “Population Mitotic Cells (%)” value [3] was 75% and 81% and the “Population Normal (%)” value [3] was 78% and 87%. For the same compound, the “Population Pyknosed Nuclei (%)” value [3] was 49% and 24%, the “Total Cell Count” value [3] was 575 and 589 and the “Population Apoptotic (%)” value [4] was 16% and 6%. The “Population Fragmented Nuclei (%)” value [4] was 2% and 5%, the “Population Healthy Nuclei (%)” value [4] was 79% and 89% and the “Population Hoechst High Intensity Objects (%)” value [4] was 3% and 1%. For the same compound, the “Population Membrane Permeable-Phenotype (%)” value [4] was 12% and 6%, the “Population Mitotic Cells (%)” value [4] was 83% and 93% and the “Population Normal (%)” value [4] was 96% and 98%. For the same compound, the “Total Cell Count” value [4] was 1131 and 1517, the “Population Fragmented Nuclei (%)” value [7] was 29% and 10% and the “Population Membrane Permeable-Phenotype (%)” value [7] was 10% and 16%. The “Population Mitotic Cells (%)” value [7] was 66% and 89%, the “Population Normal (%)” value [7] was 78% and 94% and the “Population Tubulin-Different-Phenotype (%)” value [7] was 65% and 25%. For the same compound, the “Total Cell Count” value [7] was 555 and 720, the “Population Apoptotic (%)” value [8] was 16% and the “Population Healthy Nuclei (%)” value [8] was 76% and 79%. The “Population Hoechst High Intensity Objects (%)” value [8] was 4% and 2%, the “Population Membrane Permeable-Phenotype (%)” value [8] was 8% and 13% and the “Population Mitotic Cells (%)” value [8] was 83%. The “Population Normal (%)” value [8] was 95% and 97% and the “Total Cell Count” value [8] was 1110 and 2572.
